Results reported in publication PMC5691919 (ACS Chemical Neuroscience, 2017).
Values joined by “and” are separate entries in the source; they are usually repeats but may differ in a detail not shown here. Equal values may be shown once. “Also recorded” adds a separate entry of the source.

How the values were obtained:
rat MOR (C6-MOR) [1] = target: T1, rat MOR (C6-MOR) (Rattus norvegicus, UniProt P33535); test: [3H]-diprenorphine competitive displacement binding, C6-MOR membranes
Summary of the method: (§1)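 Membranes came from C6 glioma cells stably expressing rat MOR or DOR, or CHO cells stably expressing human KOR. Membranes (20 μg protein) in 50 mM Tris-HCl pH 7.4 were incubated with 0.2 nM [³H]-diprenorphine and varying test compound concentrations for 1 h at room temperature, then filtered on GF/C. Nonspecific binding was defined with 10 μM naloxone. Ki came from logistic nonlinear regression; at least three assays in duplicate.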

rat MOR (C6-MOR) [2] = target: T1, rat MOR (C6-MOR); test: Stimulation of [35S]-GTPγS binding, C6-MOR membranes; format: biochemical; conditions: for Emax: read-out: % stimulation MOR; for % stimulation MOR: percent maximal stimulation relative to DAMGO at 10 μM
Summary of the method: (§2)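 Rat MOR or DOR (C6) and human KOR (CHO) membranes (10–20 μg protein) were incubated 1 h at 25 °C in 50 mM Tris-HCl, 100 mM NaCl, 5 mM MgCl₂, pH 7.4, with 0.1 nM [³⁵S]-GTPγS, 30 μM GDP and varying test compound concentrations, then filtered on GF/C. % stimulation was taken relative to 10 μM DAMGO (MOR), DPDPE (DOR) or U69,593 (KOR). EC50 came from nonlinear regression; at least three assays in duplicate.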

human KOR (CHO-KOR) [3] = target: T2, human KOR (CHO-KOR) (Homo sapiens, UniProt P41145); test: Stimulation of [35S]-GTPγS binding, CHO-KOR membranes; format: biochemical; conditions: for EC50 KOR: [35S]-GTPγS binding, mean (SEM); for EC50 KOR / % stimulation KOR: dns: does not stimulate; for % stimulation KOR: percent maximal stimulation relative to U69,593 at 10 μM
Summary of the method: as §2

rat DOR (C6-DOR) [4] = target: T3, rat DOR (C6-DOR) (Rattus norvegicus, UniProt P33533); test: Stimulation of [35S]-GTPγS binding, C6-DOR membranes; format: biochemical; conditions: for % stimulation DOR: percent maximal stimulation relative to DPDPE at 10 μM; for % stimulation DOR / EC50 DOR: dns: does not stimulate; for EC50 DOR: [35S]-GTPγS binding, mean (SEM)
Summary of the method: as §2

rat DOR (C6-DOR) [5] = target: T3, rat DOR (C6-DOR); test: [3H]-diprenorphine competitive displacement binding, C6-DOR membranes
Summary of the method: as §1

human KOR (CHO-KOR) [6] = target: T2, human KOR (CHO-KOR); test: [3H]-diprenorphine competitive displacement binding, CHO-KOR membranes
Summary of the method: as §1

[7] = displacement of [3H]-diprenorphine, mean (SEM), n = 3

| SMILES | Ki (rat MOR (C6-MOR) [1]) [nM] | EC50 (rat MOR (C6-MOR) [2]) [nM] | Emax (rat MOR (C6-MOR) [2]) [%] | EC50 (human KOR (CHO-KOR) [3]) [nM] | EC50 (rat DOR (C6-DOR) [4]) [nM] | % stimulation DOR (rat DOR (C6-DOR) [4]) | Ki (rat DOR (C6-DOR) [5]) [nM] | Ki (human KOR (CHO-KOR) [6]) [nM] | EC50 KOR (human KOR (CHO-KOR) [3]) | % stimulation KOR (human KOR (CHO-KOR) [3]) | % stimulation MOR (rat MOR (C6-MOR) [2]; dns: does not stimulate) | EC50 DOR (rat DOR (C6-DOR) [4]) | EC50 MOR (rat MOR (C6-MOR) [2]; [35S]-GTPγS binding, mean (SEM), dns: does not stimulate) | Binding, Ki MOR (rat MOR (C6-MOR) [1]; [7]) | Binding, Ki KOR (human KOR (CHO-KOR) [6]; [7]) |
| --- | --- | --- | --- | --- | --- | --- | --- | --- | --- | --- | --- | --- | --- | --- | --- |
| COc1ccccc1Cc1ccc2c(c1)[C@H](NC(=O)[C@@H](N)Cc1c(C)cc(O)cc1C)CCN2 [Compound 4a] | 0.34 | 8.9 | 91 | 1000 | 130 | 16 (2.2) % | 6.5 | 54 |  |  |  |  |  |  |  |
| COc1cccc(Cc2ccc3c(c2)[C@H](NC(=O)[C@@H](N)Cc2c(C)cc(O)cc2C)CCN3)c1 [Compound 4b] | 0.11 | 4.4 | 99 |  | 230 | 10 (2.6) % | 5.4 | 27 | dns^d | displayed no agonist effect; also recorded: dns^d |  |  |  |  |  |
| COc1ccc(Cc2ccc3c(c2)[C@H](NC(=O)[C@@H](N)Cc2c(C)cc(O)cc2C)CCN3)cc1 [Compound 4c] | 0.29 | 9.3 |  |  |  | did not stimulate GTPγS binding; also recorded: eliminating stimulation; also recorded: dns^d | 15 | 100 | dns^d | displayed no agonist effect; also recorded: eliminating stimulation; also recorded: dns^d | 55 (3.4) % | dns^d |  |  |  |
| Cc1cc(O)cc(C)c1C[C@H](N)C(=O)N[C@@H]1CCNc2ccc(Cc3ccccc3O)cc21 [Compound 4d] | 0.26 | 9.8 | 89 | 270 | 1500 |  | 5.6 | 5.7 |  | 67% and 67 (3.5) % |  |  |  |  |  |
| Cc1cc(O)cc(C)c1C[C@H](N)C(=O)N[C@@H]1CCNc2ccc(Cc3cccc(O)c3)cc21 [Compound 4e] | 0.19 | 4.8 | 96 | 230 | 140 | 67% and 67 (1.6) % | 1.4 | 16 |  |  |  |  |  |  |  |
| Cc1cc(O)cc(C)c1C[C@H](N)C(=O)N[C@@H]1CCNc2ccc(Cc3ccc(O)cc3)cc21 [Compound 4f] | 1.7 |  |  |  |  | did not stimulate GTPγS binding; also recorded: dns^d | 130 | 420 | dns^d | displayed no agonist effect; also recorded: dns^d | no stimulation of GTP binding and dns | dns^d | dns |  |  |
| COc1cccc2c1CC(Cc1ccc3c(c1)[C@H](NC(=O)[C@@H](N)Cc1c(C)cc(O)cc1C)CCN3)C2 (stereo partly drawn) [Compound 8a] |  | 1.9 |  |  |  | dns^d | 2.3 | 67 | dns^d | low affinity KOR antagonists; also recorded: dns^d | 48 (2.9) % | dns^d |  |  |  |
| COc1ccc2c(c1)CC(Cc1ccc3c(c1)[C@H](NC(=O)[C@@H](N)Cc1c(C)cc(O)cc1C)CCN3)C2 (stereo partly drawn) [Compound 8b] | 0.08 | 7.9 |  |  |  | dns^d |  | 33 | dns | low affinity KOR antagonists and dns | 22 (3.7) % | dns^d |  |  |  |
| Cc1cc(O)cc(C)c1C[C@H](N)C(=O)N[C@@H]1CCNc2ccc(CC3Cc4cccc(O)c4C3)cc21 (stereo partly drawn) [Compound 8c] |  |  |  | 25 |  | no stimulation at DOR; also recorded: dns^d |  | 0.77 |  | 92% and 92 (3.6) % | 66 (3.3) % | dns^d |  | subnanomolar binding affinity | subnanomolar binding affinity |
| Cc1cc(O)cc(C)c1C[C@H](N)C(=O)N[C@@H]1CCNc2ccc(CC3Cc4ccc(O)cc4C3)cc21 (stereo partly drawn) [Compound 8d] | 0.82 | 7 |  |  |  | dns | 15 | 41 | dns | low affinity KOR antagonists and dns | 16 (2.4) % | dns |  |  |  |
